Columns and labels:
Rattus norvegicus [1] = species: Rattus norvegicus; assay: Specific binding of [18F]AFA in striatum of rat pretreated with compound 7f; n=3; format: functional
Rattus norvegicus [2] = species: Rattus norvegicus; assay: Specific binding of [18F]AFA in thalamus of rat pretreated with compound 7f; n=3; format: functional
Rattus norvegicus [3] = assay: Biodistribution of [18F]AFP in rat hippocampus at 30 min postinjection in vivo; format: ADME, organism-based; conditions: 0.5 h
Rattus norvegicus [4] = assay: Biodistribution of [18F]AFP in rat striatum at 120 min postinjection in vivo; format: ADME, organism-based; conditions: 2 h
Rattus norvegicus [5] = assay: Biodistribution of [18F]AFP in rat hypothalamus at 120 min postinjection in vivo; format: ADME, organism-based; conditions: 2 h
Rattus norvegicus [6] = assay: Biodistribution of [18F]AFP in rat hypothalamus at 10 min postinjection in vivo; format: ADME, organism-based
Rattus norvegicus [7] = assay: Biodistribution of [18F]AFP in rat hypothalamus at 30 min postinjection in vivo; format: ADME, organism-based; conditions: 0.5 h
Rattus norvegicus [8] = assay: Biodistribution of [18F]-AFP in rat frontal cortex at 60 min postinjection in vivo; format: ADME, organism-based; conditions: 1 h
Method in brief: (§1)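 Male Sprague-Dawley rats, three per time point, received the F-18 radioligand in saline (~20 µCi per rat at injection) by tail vein. Under CO2 anesthesia they were decapitated at 10, 30, 60, 90 or 120 min. Blood and dissected brain regions were weighed and gamma counted. Activity was decay-corrected, and injected dose was corrected for tail residual activity. Uptake was expressed as %ID/g versus injectate standards, mean ± SD.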

Rattus norvegicus [9] = assay: Biodistribution of [18F]AFP in rat thalamus at 60 min postinjection in vivo; format: ADME, organism-based; conditions: 1 h
Rattus norvegicus [10] = assay: Biodistribution of [18F]AFP in rat hippocampus at 120 min postinjection in vivo; format: ADME, organism-based; conditions: 2 h
Rattus norvegicus [11] = assay: Biodistribution of [18F]AFP in rat cerebellum at 120 min postinjection in vivo; format: ADME, organism-based; conditions: 2 h
Rattus norvegicus [12] = species: Rattus norvegicus; assay: Specific binding of [18F]AFA in hippocampus of rat pretreated with compound 7f; n=3; format: functional
Rattus norvegicus [13] = assay: Biodistribution of [18F]AFP in rat thalamus at 10 min postinjection in vivo; format: ADME, organism-based
Rattus norvegicus [14] = assay: Biodistribution of [18F]AFP in rat hippocampus at 90 min postinjection in vivo; format: ADME, organism-based; conditions: 1.5 h
Rattus norvegicus [15] = assay: Biodistribution of [18F]AFP in rat striatum at 90 min postinjection in vivo; format: ADME, organism-based; conditions: 1.5 h
Rattus norvegicus [16] = assay: Biodistribution of [18F]AFP in rat blood at 90 min postinjection in vivo; format: ADME, organism-based; conditions: 1.5 h
Rattus norvegicus [17] = species: Rattus norvegicus; assay: Specific binding of [18F]AFA in hypothalamus of rat pretreated with compound 7f; n=3; format: functional
Rattus norvegicus [18] = assay: Biodistribution of [18F]-AFP in rat blood at 120 min postinjection in vivo; format: ADME, organism-based; conditions: 2 h; method in brief: as §1
Rattus norvegicus [19] = assay: Biodistribution of [18F]AFP in rat thalamus at 90 min postinjection in vivo; format: ADME, organism-based; conditions: 1.5 h
Rattus norvegicus [20] = assay: Biodistribution of [18F]AFP in rat striatum at 30 min postinjection in vivo; format: ADME, organism-based; conditions: 0.5 h
Rattus norvegicus [21] = assay: Biodistribution of [18F]AFP in rat frontal cortex at 90 min postinjection in vivo; format: ADME, organism-based; conditions: 1.5 h
Rattus norvegicus [22] = assay: Biodistribution of [18F]AFP in rat thalamus at 30 min postinjection in vivo; format: ADME, organism-based; conditions: 0.5 h
Rattus norvegicus [23] = assay: Biodistribution of [18F]AFP in rat blood at 10 min postinjection in vivo; format: ADME, organism-based
Rattus norvegicus [24] = assay: Biodistribution of [18F]AFP in rat hypothalamus at 90 min postinjection in vivo; format: ADME, organism-based; conditions: 1.5 h
Rattus norvegicus [25] = assay: Biodistribution of [18F]AFP in rat thalamus at 120 min postinjection in vivo; format: ADME, organism-based; conditions: 2 h
Rattus norvegicus [26] = assay: Biodistribution of [18F]AFP in rat blood at 60 min postinjection in vivo; format: ADME, organism-based; conditions: 1 h
Rattus norvegicus [27] = assay: Biodistribution of [18F]-AFP in rat frontal cortex at 30 min postinjection in vivo; format: ADME, organism-based; conditions: 0.5 h; method in brief: as §1
Rattus norvegicus [28] = assay: Biodistribution of [18F]AFP in rat cerebellum at 60 min postinjection in vivo; format: ADME, organism-based; conditions: 1 h
Rattus norvegicus [29] = assay: Biodistribution of [18F]AFP in rat hypothalamus at 60 min postinjection in vivo; format: ADME, organism-based; conditions: 1 h
Rattus norvegicus [30] = assay: Biodistribution of [18F]AFP in rat frontal cortex at 120 min postinjection in vivo; format: ADME, organism-based; conditions: 2 h
Rattus norvegicus [31] = assay: Biodistribution of [18F]-AFP in rat cerebellum at 30 min postinjection in vivo; format: ADME, organism-based; conditions: 0.5 h; method in brief: as §1
Rattus norvegicus [32] = assay: Biodistribution of [18F]AFP in rat frontal cortex at 10 min postinjection in vivo; format: ADME, organism-based
Rattus norvegicus [33] = assay: Biodistribution of [18F]-AFP in rat hippocampus at 10 min postinjection in vivo; format: ADME, organism-based; method in brief: as §1
Rattus norvegicus [34] = assay: Biodistribution of [18F]AFP in rat striatum 60 min postinjection in vivo; format: ADME, organism-based; conditions: 1 h
Rattus norvegicus [35] = assay: Biodistribution of [18F]AFP in rat blood at 30 min postinjection in vivo; format: ADME, organism-based; conditions: 0.5 h
Rattus norvegicus [36] = assay: Biodistribution of [18F]AFP in rat striatum at 10 min postinjection in vivo; format: ADME, organism-based
Rattus norvegicus [37] = assay: Biodistribution of [18F]-AFP in rat hippocampus at 60 min postinjection in vivo; format: ADME, organism-based; conditions: 1 h; method in brief: as §1
Rattus norvegicus [38] = assay: Biodistribution of [18F]AFP in rat cerebellum at 90 min postinjection in vivo; format: ADME, organism-based; conditions: 1.5 h
Rattus norvegicus [39] = assay: Biodistribution of [18F]-AFP in rat cerebellum at 10 min postinjection in vivo; format: ADME, organism-based; method in brief: as §1
Rattus norvegicus [40] = species: Rattus norvegicus; assay: Specific binding of [18F]-AFA in frontal cortex of rat pretreated with compound 7f; n=3; format: functional

Biodistribution (Rattus norvegicus [3]): 0.19 %ID/g
Biodistribution (Rattus norvegicus [4]): 0.08 %ID/g
Biodistribution (Rattus norvegicus [5]): 0.1 %ID/g
Biodistribution (Rattus norvegicus [6]): 0.42 %ID/g
Biodistribution (Rattus norvegicus [7]): 0.21 %ID/g
Biodistribution (Rattus norvegicus [8]): 0.12 %ID/g
Biodistribution (Rattus norvegicus [9]): 0.16 %ID/g
Biodistribution (Rattus norvegicus [10]): 0.08 %ID/g
Biodistribution (Rattus norvegicus [11]): 0.03 %ID/g
Biodistribution (Rattus norvegicus [13]): 0.44 %ID/g
Biodistribution (Rattus norvegicus [14]): 0.07 %ID/g
Biodistribution (Rattus norvegicus [15]): 0.08 %ID/g
Biodistribution (Rattus norvegicus [16]): 0.08 %ID/g
Biodistribution (Rattus norvegicus [18]): 0.04 %ID/g
Biodistribution (Rattus norvegicus [19]): 0.1 %ID/g
Biodistribution (Rattus norvegicus [20]): 0.21 %ID/g
Biodistribution (Rattus norvegicus [21]): 0.05 %ID/g
Biodistribution (Rattus norvegicus [22]): 0.28 %ID/g
Biodistribution (Rattus norvegicus [23]): 0.18 %ID/g
Biodistribution (Rattus norvegicus [24]): 0.1 %ID/g
Biodistribution (Rattus norvegicus [25]): 0.1 %ID/g
Biodistribution (Rattus norvegicus [26]): 0.14 %ID/g
Biodistribution (Rattus norvegicus [27]): 0.21 %ID/g
Biodistribution (Rattus norvegicus [28]): 0.07 %ID/g
Biodistribution (Rattus norvegicus [29]): 0.13 %ID/g
Biodistribution (Rattus norvegicus [30]): 0.08 %ID/g
Biodistribution (Rattus norvegicus [31]): 0.14 %ID/g
Biodistribution (Rattus norvegicus [32]): 0.47 %ID/g
Biodistribution (Rattus norvegicus [33]): 0.36 %ID/g
Biodistribution (Rattus norvegicus [34]): 0.11 %ID/g
Biodistribution (Rattus norvegicus [35]): 0.15 %ID/g
Biodistribution (Rattus norvegicus [36]): 0.41 %ID/g
Biodistribution (Rattus norvegicus [37]): 0.13 %ID/g
Biodistribution (Rattus norvegicus [38]): 0.03 %ID/g
Biodistribution (Rattus norvegicus [39]): 0.31 %ID/g
SMILES: CN(C)Cc1ccccc1Sc1ccc(CCC[18F])cc1N
Specific binding (Rattus norvegicus [1]): 0.07 %ID/g
Specific binding (Rattus norvegicus [2]): 0.35 %ID/g
Specific binding (Rattus norvegicus [12]): 0.03 %ID/g
Specific binding (Rattus norvegicus [17]): 0.26 %ID/g
Specific binding (Rattus norvegicus [40]): 0.05 %ID/g

From ChEMBL document CHEMBL1145212, “Fluorinated diaryl sulfides as serotonin transporter ligands: synthesis, structure-activity relationship study, and in vivo evaluation of fluorine-18-labeled compounds as PET imaging agents” (J Med Chem, 2005)
